# From PubChem BioAssay
# MPTP block – mitochondrial permeability transition pore inhibitors, primary screen, biochemical, isolated mouse mitochondria, absorbance. Ca2+ swelling absorbance, 30 min. 360,000 tested, 1.4% active. inhibition, % at 10 µM;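 active = inhibition of 50% or more, scaled per plate between neutral and stimulator controls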;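 note: 0% = DMSO wells given calcium and 100% = 1 mM EGTA wells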
# aDG glyco act – activators of alpha-DG glycosylation, primary screen, uHTS, Pro5-aDG cells, AlphaScreen. activation, % at 10 µM. alpha-DG glycosylation AlphaScreen (IIH6); 0% Pro5, 100% B10-LARGE cell signal. 360,000 tested, 0.22% active. AID 624168, 2012;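 active = activation of at least 8% versus controls, or a plate z-score of at least 8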;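 note: Pro5 are CHO cells carrying HIG-tagged alpha-DG that lacks glycosylation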
# ADAM17 inh – ADAM17 inhibitors, primary screen, biochemical, QFRET; Disintegrin and metalloproteinase domain-containing protein 17 (Homo sapiens), P78536; recombinant ADAM17, EDANS/DABCYL FRET peptide cleavage; inhibition, % at 6.95 µM; 370,000 tested, 0.83% active; AID 720648, 2013;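 active = inhibition above the mean of compounds lying between control limits plus 3 SD, set per campaign, cut at about 8.5% in these data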;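 note: 0% = DMSO-only wells as the low control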
# Hep lipid drop – inhibitors of hepatocyte lipid droplet formation, primary screen, imaging, high-throughput imaging, BODIPY stain; AML12 mouse hepatocytes, oleate lipid droplets; inhibition, % at 6.5 µM; 240,000 tested, 0.4% active; AID 1656, 2009;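 active = lipid droplet intensity inhibited by at least 50%, with more than 500 cells counted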
#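 Material: mouse AML12 hepatocyte cell line, fixed after treatment; Timing: compound with oleate, overnight; Technique: high-content imaging of BODIPY-stained droplets and DAPI nuclei; Probe or stimulus: oleate, 100 µM final; Dosing: compound at 6.5 µM only.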
# ADAM10 inh – human ADAM10 inhibitors, primary screen, biochemical, QFRET, HTS | recombinant ADAM10, EDANS/DABCYL FRET peptide cleavage, 3 h | 370,000 tested, 0.62% active | Disintegrin and metalloproteinase domain-containing protein 10 (Homo sapiens), O14672 | inhibition, % at 7 µM;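 active = inhibition above a per-campaign cutoff equal to the mean of compounds falling between control-based bounds plus 3 SD, cut at about 20% in these data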;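 note: 0% = DMSO wells while the 100% control is not disclosed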
# Target sequence (O14672 214-748 limits assumed): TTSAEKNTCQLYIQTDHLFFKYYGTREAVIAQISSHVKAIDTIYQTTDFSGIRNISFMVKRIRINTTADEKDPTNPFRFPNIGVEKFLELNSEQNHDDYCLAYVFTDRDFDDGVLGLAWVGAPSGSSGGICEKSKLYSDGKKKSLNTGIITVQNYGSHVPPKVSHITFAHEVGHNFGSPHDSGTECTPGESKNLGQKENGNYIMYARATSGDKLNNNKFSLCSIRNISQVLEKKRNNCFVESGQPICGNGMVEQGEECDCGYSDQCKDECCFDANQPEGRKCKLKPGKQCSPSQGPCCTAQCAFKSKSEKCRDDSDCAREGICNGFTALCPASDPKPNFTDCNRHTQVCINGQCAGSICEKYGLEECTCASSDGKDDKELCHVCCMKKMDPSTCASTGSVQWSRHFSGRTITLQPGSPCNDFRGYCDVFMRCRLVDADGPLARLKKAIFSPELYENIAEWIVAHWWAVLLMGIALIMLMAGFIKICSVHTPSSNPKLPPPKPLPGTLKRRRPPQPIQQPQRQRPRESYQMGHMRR
# V-ATPase pHluor – regulators of yeast V-ATPase proton pumping, primary screen, pHLuorin cytosolic pH fluorescence; response, % at 10 µM; S. cerevisiae; 350,000 tested, 0.37% active; in the data active = response mostly above about 7.3%, no sharp cut-off; inactive = mostly below about 5.4%; note: actives read high
# Hep lipid conf – hepatocyte lipid droplet accumulation inhibitors, confirmation, imaging, AML12 mouse hepatocytes, single concentration, high-content; shares compounds with Hep lipid drop; BODIPY lipid droplet imaging; droplets induced with 100 µM oleic acid; inhibition, % at 5.2 µM; 870 tested, 65% active;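 active = inhibition of lipid droplet metric at least 50%, with more than 300 cells in each of four replicates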;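 note: plate controls were DMSO with oleic acid for no effect and 5 µM Triacsin-C for full effect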
# AML12 cytotox – AML12 hepatocyte cytotoxicity, counter-screen for hepatic lipid droplet formation project, imaging, DAPI nuclear morphology imaging; shares compounds with Hep lipid drop; AML12 mouse hepatocytes; hits give high values; cells fed 100 µM oleate overnight; z-score at 5 µM; 870 tested, 3% active; in the data active = z-score above about 6.3;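 note: compound exposure lasted overnight at 37 °C before fixation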
# AML12 tox ATP – AML12 hepatocyte cytotoxicity, confirmation, cytotoxicity control for hepatic lipid droplet formation project, cell-based, single concentration. shares compounds with Hep lipid drop. AML12 mouse hepatocyte viability, ATP luminescence; cells loaded with 100 µM oleic acid. cytotoxicity, % at 50 µM. 530 tested, under 10 active. AID 463219, 2010;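 active = cytotoxicity above 50% in each of four replicates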;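 note: compound exposure lasted overnight at 37 °C before the ATP read; 0% = DMSO-treated cells and 100% = wells with no cells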
# MPTP counter – fluorescence retest of MPTP screen hits in isolated mitochondria, single concentration. shares compounds with MPTP block. membrane potential, Rhodamine 123 fluorescence. inhibition, % at 10 µM. 5,000 tested, 78% active. AID 624504, 2012; in the data active = inhibition above about 22%;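 note: 0% = DMSO vehicle and 100% = positive control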
# An asterisk follows results filed as active; x = not tested or not shown. This is a sample that favours compounds with a hit; in the whole collection about 3.1% have one here.
SMILES,MPTP block,aDG glyco act,ADAM17 inh,Hep lipid drop,ADAM10 inh,V-ATPase pHluor,Hep lipid conf,AML12 cytotox,AML12 tox ATP,others
O=C(NCCN1C(=O)S/C(=C\c2ccc(F)cc2)C1=O)c1cccc(S(=O)(=O)N2CCOCC2)c1,2.2,0.2,-3.2,-1.1,0.3,0.0,x,x,x,
COC(=O)[C@]12C[C@H](CC(=O)N3CCSCC3)C(=O)N(Cc3ccco3)C1=C[C@H](C1CCCC1)O[C@@H]2C,x,x,-3.3,x,0.8,x,x,x,x,
CCOc1ccc(CCNC(=O)CSCc2ccc(C)cc2)cc1OCC,-0.2,-0.1,-2.0,88.4*,3.1,-0.8,109.1*,-0.82,x,
CN(C)S(=O)(=O)c1cccc(NC(=O)CC23CC4CC(CC(C4)C2)C3)c1,-1.0,0.0,2.6,83.9*,7.6,0.1,24.3,-0.171,x,
CN(C)CC/C=C1/c2ccccc2Sc2c(O)cc(Cl)cc21,1.2,-0.1,-2.5,-4.5,-2.7,-2.8,x,x,x,
O[C@H](COc1ccc(C(F)(F)F)cc1)CN1CCC(C(O)(c2ccccc2)c2ccccc2)CC1,x,x,7.6,x,15.9,x,x,x,x,
CCc1nn(CCCC(=O)NCc2ccccc2Br)c(=O)c2cc3occc3n12,0.8,-0.2,-6.8,-18.8,-3.5,2.0,x,x,x,
CC(C)Oc1cccc(-c2n[nH]c(=S)n2N=Cc2ccc(OCc3ccccc3)cc2)c1,x,x,0.8,x,-3.6,x,x,x,x,
N#Cc1cccc(CNCC(=O)N2CCC3(CC2)OCCO3)c1,x,x,-1.6,x,1.2,x,x,x,x,
CCOc1ccc(CCNC(=O)CN2C(=O)c3cccnc3Oc3ccc(C)cc32)cc1OCC,-1.0,-0.1,1.0,91.6*,8.6,5.0,110.0*,-0.37,10.0,
O=C(NC(=S)Nc1ccccn1)c1ccc(-c2ccccc2)cc1,0.8,-0.1,-1.2,94.0*,-6.6,-0.5,16.0,-0.622,x,
COc1ccc(N2CCN(C(=O)c3cc(C)on3)CC2)cc1,0.1,-0.4,-0.7,56.4*,-10.8,1.9,-9.6,-0.438,x,
O=C(COC(=O)COc1ccc(Cl)cc1Cl)Nc1cccnc1Cl,-7.4,-0.1,-2.3,50.2*,3.2,-5.5,12.4,-1.02,x,
COc1cccc(/C(C)=N/NC(=O)Cc2c(C)[nH][nH]c2=O)c1,0.8,-0.5,-4.5,63.1*,-7.8,0.6,26.2,0.321,x,
Cn1c(=O)c(=O)n(C)c2cc(N3CCCC3)c(NS(=O)(=O)c3ccc(Cl)cc3)cc21,-0.7,-0.1,-15.7,50.1*,-72.4,3.8,8.0,-0.613,x,
COc1ccc(C(=O)O/N=C(\N)c2ccccn2)cc1,1.3,0.1,-4.1,66.0*,-5.7,0.5,20.0,-0.241,x,
CCn1cc(CCCC(=O)NCc2cccc(OC)c2)c2ccccc21,-1.6,0.1,0.0,79.9*,-5.4,0.1,87.5*,-0.143,7.2,
CCCCCCN1CCS(=O)(=O)N(Cc2ccc(F)cc2)C(C(=O)OC)C1 (stereo unspecified),x,x,-8.5,x,-12.2,x,x,x,x,
O=C(C1CCC1)N1CCN(c2ccnc3cc(Cl)ccc23)CC1,10.6,0.2,2.5,-5.3,0.6,8.4,x,x,x,
COc1ccc(OCc2nc3c4c(ncn3n2)-c2ccccc2CC42CCCC2)cc1,35.1,0.5,-4.9,-30.5,0.1,2.9,x,x,x,
C[C@H]1Cn2nnc(-c3ccccc3)c2Cn2c3ccccc3c(=O)n21,x,x,-48.5,x,-189.1,x,x,x,x,
CCn1cc(CCCC(=O)NCc2ccccc2OC)c2ccccc21,-0.9,0.1,3.3,87.8*,8.4,2.4,100.4*,-0.561,14.8,
Cc1cc(NS(=O)(=O)c2ccc(NC(=O)CSc3nnc(-c4ccccn4)n3Cc3ccco3)cc2)nc(C)n1,x,x,2.0,x,-10.2,x,x,x,x,
S=C(Nc1cccc(Br)c1)OC1CCC12CCC(c1ccccc1)CC2 (stereo unspecified),x,x,-0.1,x,0.0,x,x,x,x,
CCCCOc1ccc(/C=C/C(=O)OCC(=O)c2c(N)n(C)c(=O)n(C)c2=O)cc1OCC,-0.3,-0.3,-1.7,52.2*,8.2,-1.5,67.1*,-0.413,-2.2,
SMILES,MPTP block,aDG glyco act,ADAM17 inh,Hep lipid drop,ADAM10 inh,V-ATPase pHluor,Hep lipid conf,AML12 cytotox,AML12 tox ATP,others
CCCOc1ccc(C2=NNC(c3cccs3)=Nc3ccc(OC)cc32)cc1,1.8,-0.6,1.4,51.9*,-2.4,3.5,49.8,0.171,x,
C=CCN1C(=O)[C@@H](CC(=O)N2CCN(C(=O)OCC)CC2)[C@]2(C(=O)OC)CCCCC=C12,x,x,-4.6,x,-6.3,x,x,x,x,
COC(=O)[C@]1(CNS(=O)(=O)c2ccc(F)cc2)CC(=O)N(C)[C@@H]1c1ccccc1,x,x,0.8,x,2.2,x,x,x,x,
COc1ccc(CNC(=O)N2CCN(S(=O)(=O)c3ccc(C)cc3C)CC2)cc1,-1.3,0.0,-0.3,82.2*,2.6,-4.8,79.3*,-0.245,9.1,
CCOc1ccccc1/C=N/NC(=O)Cc1csc(Nc2cccc(C(F)(F)F)c2)n1,-12.5,-0.1,6.7,x,9.2,-2.8,x,x,x,
O=C(NCc1ccccc1)OCCN1C(=O)CCC12CCC(c1ccccc1)CC2 (stereo unspecified),x,x,-0.1,x,-1.3,x,x,x,x,
CCOc1ccc(CCNC(=O)COC(=O)c2ccc(OC)c(OC)c2OC)cc1OCC,2.2,0.9,-3.1,77.1*,-3.2,1.2,108.8*,-0.679,9.6,
O=C1c2ccccc2C2=Nc3ccccc3SC(c3cccc(F)c3)C12 (stereo unspecified),81.1*,-0.1,8.1,65.6*,17.6,0.0,65.0,8.8*,x,MPTP counter=66.2*
COc1ccc(-c2[nH]c3ccccc3c2SCCNC(=O)c2ccccc2)cc1,0.8,0.3,6.7,7.0,-3.3,-1.2,x,x,x,
O=C1NC(c2ccc(Cl)cc2)Nc2ccccc21 (stereo unspecified),-1.5,0.1,-26.6,-18.4,-81.4,-0.1,x,x,x,
